Results pooled from the literature.
Each line is one published result; the experiments were not run side by side.
Target: Sodium-dependent dopamine transporter (SLC6A3, Homo sapiens, UniProt Q01959)

Compound	observed	mode	method	cell line	concentration	inhibition
Nc1ccc(-c2ccncc2)cc1NC(=O)N1CCCC1	ligand displacement		radioligand		10 µM	21%
O=C1N=C(N2CCCCN2)S/C1=C\c1ccc(F)cc1O	ligand displacement		radioligand		10 µM	< 10%
CCN(Cc1ccccc1C(F)(F)F)C(=O)C1CCN(S(=O)(=O)c2ccc3[nH]ncc3c2)CC1	ligand displacement		radioligand		10 µM	39%
CCN(CC)c1ccc(C2Nc3ccc(C(=O)c4ccccc4)cc3NC3=C2C(=O)CC(C)(C)C3)cc1 (stereo not drawn)	ligand displacement		radioligand		10 µM	69%
COc1cc(NC(C)=O)c(Cl)cc1C(=O)Nc1nccs1	cell-free assay				10 µM	5.5%
Clc1ccc(C(c2ccccc2)c2nnnn2CCCN2CCC(CCCc3ccccc3)CC2)cc1 (stereo not drawn)	transporter uptake	inhibitor		HEK293	1 µM	89.6%
Cc1cc(-c2nc(CN3CCNCC3)no2)cc2c1C(=O)N(Cc1ccc(OC(F)(F)F)cc1)C2	ligand displacement		radioligand		10 µM	44%
CCCNc1nc2ccccc2n1Cc1ccc(Cl)cc1	ligand displacement				10 µM	24.3%
Fc1ccc(C(c2ccc(F)cc2)c2nnnn2CCCCN2CCN(CCCc3ccccc3)CC2)cc1	transporter uptake	inhibitor		HEK293	1 µM	56.2%
N#Cc1cc(Cn2c(N3CCCC3)nc3ccccc32)ccc1F	ligand displacement				10 µM	19.3%
Clc1ccc(C(c2ccc(Cl)cc2)c2nnnn2CCCCN2CCN(Cc3ccccc3)CC2)cc1	transporter uptake	inhibitor		HEK293	1 µM	91.7%
Oc1cccc(Nc2nc(-c3ccc(F)cc3F)cs2)c1	cell-free assay				10 µM	49.8%
